pEC50, pIC50: −log10 of the molar value. Where a name gives a salt, the structure may show the parent alone.
Columns and labels:
3D ECTs [1] = experiment: Contractility; type: cell-based, human; details: for MEC (minimum effective concentration), active force: serum-free, paced at 1 Hz, 15 min per concentration
Outline: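 Tissues were built from iCell cardiomyocytes plus human ventricular cardiac fibroblasts in hydrogel on Biowire II wires. After 30 min chamber equilibration, a 30-s baseline video was recorded, then a second one 10 min after a medium-pipetting step. Test compound in DMSO was added cumulatively at 3 or 4 rising concentrations (final DMSO 0.001–0.1%), 15 min each, with a 30-s video per concentration. n=6–9 tissues, one compound per tissue.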

NaV1.5 = details: read-out: NaV1.5 IC50; ref Wang et al. 2010; cited from earlier work
2D hiPSC-CMs [2] = experiment: Motion-field imaging contractility; type: cell-based, human; details: for MEC (minimum effective concentration), maximum contraction speed: serum-containing medium, concentration for 1.08-fold increase or 0.92-fold decrease
Outline: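 Thawed iCell hiPSC-CMs were re-plated on day 7 onto a ~3 mm fibronectin spot and cultured 5–9 days at 37°C, 5% CO2, with serum-containing medium overnight before recording. Phase-contrast video at 4x, 150 frames/s, analysed by block-matching. After sham baseline, cumulative additions from 1,000-fold DMSO stocks (final DMSO 0.1–0.4% v/v), 15 min each, 10-s videos; 4–5 wells. MEC by four-parameter log fit, 1.08/0.92-fold cutoffs.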

CaV1.2 = details: read-out: CaV1.2 IC50; ref Ando et al. 2017; cited from earlier work
hERG = details: read-out: hERG IC50; ref Sube and Ertel 2017; cited from earlier work
2D hiPSC-CMs [3] = details: ref Okai et al. 2020; cited from earlier work
3D ECTs [4] = details: read-out: EC50, positive inotropic effect; same 3D ECT model; ref Feric et al. 2019; cited from earlier work
aligned hiPSC-CMs = details: ref Satsuka et al. 2024; cited from earlier work

Compound	MEC (minimum effective concentration), active force (3D ECTs [1]) [µM]	MEC (minimum effective concentration), maximum contraction speed (2D hiPSC-CMs [2]) [µM]	Concentration up to which no effect on active force was observed (3D ECTs [1]) [µM]	other results
CC(C)NCC(O)COc1cccc2ccccc12 (racemic) [Propranolol, (±)-propranolol hydrochloride]	3.0			MEC (minimum effective concentration), active force (3D ECTs [1]; listed as propranolol): ~3 µM; pIC50 (NaV1.5): 5.52
Nc1cc(-c2ccncc2)c[nH]c1=O [Amrinone, amrinone]		>100		
CC(=O)Oc1ccccc1C(=O)O [Aspirin, acetylsalicylic acid]	>300	>300	300	
C[C@H](CS)C(=O)N1CCC[C@H]1C(=O)O [Captopril, captopril]	>100	>100	100	
CN/C(=N/CCSCc1nc[nH]c1C)NC#N [Cimetidine, cimetidine]	>100	>100	100	
COc1ccc(Cl)cc1C(=O)NCCc1ccc(S(=O)(=O)NC(=O)NC2CCCCC2)cc1 [Glibenclamide, glyburide]	>100	>100		
O=C(CCCN1CCC(O)(c2ccc(Cl)cc2)CC1)c1ccc(F)cc1 [Haloperidol, haloperidol]	0.30	>0.10		pIC50 (CaV1.2): 5.89; Concentration at which irregular beating was induced (2D hiPSC-CMs [2]): above 0.10 µM
CC(C)NCC(O)c1ccc(O)c(O)c1 (stereo not shown) [Isoproterenol, isoproterenol]	<0.00010			MEC, positive inotropic effect (active force) (3D ECTs [1]): below 0.1 nM; MEC, positive inotropic effect (maximum contraction speed) (2D hiPSC-CMs [2]): 0.35 nM
Cc1ccc(N(CC2=NCCN2)c2cccc(O)c2)cc1 [Phentolamine, phentolamine hydrochloride]		>0.30	3.0	pIC50 (hERG): 6.07
COc1ccc(-c2nc3ccc(C4=NNC(=O)CC4C)cc3[nH]2)cc1 (stereo not shown) [Pimobendan, pimobendan]		>60		
CC[C@H](C)C(=O)O[C@H]1C[C@H](O)C=C2C=C[C@H](C)[C@H](CC[C@@H](O)C[C@@H](O)CC(=O)O)[C@H]21 [Pravastatin, pravastatin]	>100	>100	100	
CCOc1ccccc1OCCN[C@H](C)Cc1ccc(OC)c(S(N)(=O)=O)c1 [Tamsulosin, tamsulosin]	3.0	>3.0	1.0	
CN(C)C/C=C(/c1ccc(Br)cc1)c1cccnc1 [Zimelidine, zimelidine]		>0.10	3.0	
CC(CCc1ccc(O)cc1)NCCc1ccc(O)c(O)c1 (stereo not shown) [dobutamine]				Inotropic effect in 2D hiPSC-CMs (previous study) (2D hiPSC-CMs [3]): positive inotropic effect
Cc1[nH]c(=O)c(C#N)cc1-c1ccncc1 [milrinone]				pEC50 (3D ECTs [4]): 8.80; Inotropic effect in aligned hiPSC-CMs (aligned hiPSC-CMs): remained undetectable

Reference: paper PMC12118959 (Toxicological Sciences, 2025)
